Laboratory results reported in ChEMBL document CHEMBL1250535, “Synthesis, anti-fungal and 1,3-β-D-glucan synthase inhibitory activities of caffeic and quinic acid derivatives” (Bioorg Med Chem, 2010).
≈ marks a conversion by molar mass, not a printed value. Starred links: 1 amine or outer side, 2 acyl side, 3 side chain; linkers in the order of their positions; H or OH if unused. Positions of bridges follow the written chain, without caps; N, C: chain ends. Non-standard residues stand in square brackets, D forms with d. Residues, ends and D or L forms follow the SMILES beside them. *: point of attachment. Orn(4R-OH,5R-OH) = O=C([C@H](C[C@@H](O)[C@@H](O)N[*:3])N[*:1])[*:2]; hTyr(3S-OH,4S-OH) = N[C@H](C(=O)O)[C@H](O)[C@@H](O)c1ccc(O)cc1; Pro(3S-OH,4S-Me) = C[C@H]1CN[C@H](C(=O)O)[C@H]1O; Palmitoyl = CCCCCCCCCCCCCCCC(=O)*; Hyp = O=C(O)[C@@H]1C[C@@H](O)CN1

Experiments:
[1] = biological target: T1, Beta-1,3-glucan synthase (Candida albicans, UniProt O13383); assay: Inhibition of Candida albicans 1,3 beta-D-glucan synthase
T1 sequence (O13383 whole entry): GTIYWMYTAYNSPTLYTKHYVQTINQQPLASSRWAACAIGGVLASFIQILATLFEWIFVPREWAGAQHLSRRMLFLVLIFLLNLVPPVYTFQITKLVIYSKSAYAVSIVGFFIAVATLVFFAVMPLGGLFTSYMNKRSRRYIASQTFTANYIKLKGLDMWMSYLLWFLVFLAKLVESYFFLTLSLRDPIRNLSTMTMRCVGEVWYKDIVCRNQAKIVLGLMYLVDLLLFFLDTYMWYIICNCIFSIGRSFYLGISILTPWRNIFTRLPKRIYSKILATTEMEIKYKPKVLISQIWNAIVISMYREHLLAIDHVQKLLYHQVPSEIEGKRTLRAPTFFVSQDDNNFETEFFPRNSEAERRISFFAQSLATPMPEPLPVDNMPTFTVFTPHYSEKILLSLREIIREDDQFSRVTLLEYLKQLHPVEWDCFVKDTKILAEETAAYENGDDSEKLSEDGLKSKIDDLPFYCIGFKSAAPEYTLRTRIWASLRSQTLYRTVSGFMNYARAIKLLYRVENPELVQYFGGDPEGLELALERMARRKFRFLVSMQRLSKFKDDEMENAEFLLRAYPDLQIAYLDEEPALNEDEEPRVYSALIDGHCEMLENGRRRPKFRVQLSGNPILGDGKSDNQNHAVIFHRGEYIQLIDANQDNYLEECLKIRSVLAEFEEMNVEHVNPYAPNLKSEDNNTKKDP
Method in brief: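 Membrane-bound enzyme prepared from Candida albicans. Reaction mix: 50 mM Tris–HCl pH 7.5, 0.5 mM EDTA, 25 mM KF, GTPγS, 0.75% BSA, 5.0 mM UDP-Glc, with and without test compound. Started by adding enzyme, run 20 min at 30 °C, stopped by heating 10 min at 96 °C. Glucan formed quantified by a 1,3-β-D-glucan-dependent enzyme cascade (BGSTAR kit).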

[2] = test system: Candida albicans; assay: Antifungal activity against Candida albicans by NCCLS method; format: functional
Method in brief: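 Broth dilution per NCCLS against Candida albicans NBRC 1594.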

Row | IC50 [1] [µM] | MIC [2] [µM] | Structure (SMILES)
1 | 52 | 27 (≈ 16.1 µg/mL) | CCCCCCCCOc1ccc(NC(=O)C(CCCNC(=O)OC(C)(C)C)NC(=O)/C=C/c2ccc(O)c(O)c2)cc1 (centres undefined)
2 | 53 | 16 (≈ 8.15 µg/mL) | CCCCCCCCOc1ccc(NC(=O)C(CCCN)NC(=O)[C@]2(O)C[C@@H](O)[C@@H](O)[C@H](O)C2)cc1 (some centres undefined)
3 | > 81 | 81 (≈ 32 µg/mL) | CCCCCCCCOc1ccc(NC(=O)[C@]2(O)C[C@@H](O)[C@@H](O)[C@H](O)C2)cc1
4 | > 65 | > 129 | CCCCCCCCOc1ccc(NC(=O)C(NC(=O)[C@]2(O)C[C@@H](O)[C@@H](O)[C@H](O)C2)C(C)O)cc1 (some centres undefined)
5 | > 63 | > 125 | CCCCCCCCOc1ccc(NC(=O)C(CC(=O)O)NC(=O)[C@]2(O)C[C@@H](O)[C@@H](O)[C@H](O)C2)cc1 (some centres undefined)
6 | 22 | 4 (≈ 1.99 µg/mL) | CCCCCCCCOc1ccc(NC(=O)C(CCCN)NC(=O)/C=C/c2ccc(O)c(O)c2)cc1 (centres undefined)
7 | > 84 | 84 (≈ 32.2 µg/mL) | CCCCCCCCOc1ccc(NC(=O)/C=C/c2ccc(O)c(O)c2)cc1
8 | > 66 | 8.3 (≈ 4.02 µg/mL) | CCCCCCCCOc1ccc(NC(=O)C(NC(=O)/C=C/c2ccc(O)c(O)c2)C(C)O)cc1 (centres undefined)
9 | > 64 | 64 (≈ 31.9 µg/mL) | CCCCCCCCOc1ccc(NC(=O)C(CC(=O)O)NC(=O)/C=C/c2ccc(O)c(O)c2)cc1 (centres undefined)
10 | 37 | 15 (≈ 8.11 µg/mL) | CCCCCCCCOc1ccc(NC(=O)C(NC(=O)/C=C/c2ccc(O)c(O)c2)C(C)OC(C)(C)C)cc1 (centres undefined)
11 | 58 | 29 (≈ 16.1 µg/mL) | CCCCCCCCOc1ccc(NC(=O)C(CC(=O)OC(C)(C)C)NC(=O)/C=C/c2ccc(O)c(O)c2)cc1 (centres undefined)
12 | > 49 | 12 (≈ 7.9 µg/mL) | CCCCCCCCOc1ccc(NC(=O)C(NC(=O)[C@]2(O)C[C@@H](O)[C@@H](O)[C@H](OC(=O)/C=C/c3ccc(O)c(O)c3)C2)C(C)O)cc1 (some centres undefined)
13 | 15 | 6 (≈ 4.03 µg/mL) | CCCCCCCCOc1ccc(NC(=O)C(CCCN)NC(=O)[C@]2(O)C[C@@H](O)[C@@H](O)[C@H](OC(=O)/C=C/c3ccc(O)c(O)c3)C2)cc1 (some centres undefined)
14 | > 48 | 48 (≈ 32.3 µg/mL) | CCCCCCCCOc1ccc(NC(=O)C(CC(=O)O)NC(=O)[C@]2(O)C[C@@H](O)[C@@H](O)[C@H](OC(=O)/C=C/c3ccc(O)c(O)c3)C2)cc1 (some centres undefined)
15 | 41 | 14 (≈ 7.81 µg/mL) | CCCCCCCCOc1ccc(NC(=O)[C@]2(O)C[C@@H](O)[C@@H](O)[C@H](OC(=O)/C=C/c3ccc(O)c(O)c3)C2)cc1

Row | Structure (SMILES) | IC50 [1] [µM] | MIC [2] [µM]
16 | CCCCCCCCCCCCCCCC(=O)N[C@H]1C[C@@H](O)[C@@H](O)NC(=O)[C@@H]2[C@@H](O)[C@@H](C)CN2C(=O)[C@H]([C@@H](C)O)NC(=O)[C@H]([C@H](O)[C@@H](O)c2ccc(O)cc2)NC(=O)[C@@H]2C[C@@H](O)CN2C(=O)[C@H]([C@@H](C)O)NC1=O [ACULEACIN A] (Palmitoyl-[Orn(4R-OH,5R-OH)]T[Hyp][hTyr(3S-OH,4S-OH)]T[Pro(3S-OH,4S-Me)]; lactam 1-C) | 8 | 0.23 (≈ 0.238 µg/mL)
17 | O=C(/C=C/c1ccc(O)c(O)c1)O[C@@H]1C[C@](O)(C(=O)O)C[C@@H](O)[C@H]1O [CHLOROGENIC ACID] | > 90 | > 181
